Hits are enriched below; roughly 3.8% of the tested compounds scored in any of these assays.
KCNQ1 act = human KCNQ1 channel potentiation or activation | CHO-K1 KCNQ1, thallium flux FluxOR fluorescence; hits give high values | B-score at 10 µM | 310,000 tested, 0.35% active | P51787;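 active = fluorescence ratio B-score, a plate-corrected score, at least three library SD, with initial intensity B-score within 5 SD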
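System: CHO-K1 cells stably expressing KCNQ1 / Medium: assay buffer for compound exposure, DMSO matched across wells / Reagent: thallium- and potassium-containing depolarizing buffer / Compound: one concentration, matched DMSO / Incubation: 20 min compound pretreatment at room temperature / Measured by: kinetic FluxOR fluorescence, 10 s baseline plus 110 s post-stimulus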
hERG rescue = hERG (human) protection from proarrhythmic block. Q12809. CHO-hERG, FluxOR thallium flux, dofetilide IC70 present. activation (rescue from dofetilide block), less the hit threshold, % at 10 µM. 310,000 tested, 0.51% active. AID 1511;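 active = activation above the mean of controls blocked by dofetilide plus 5 SD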;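 also: thallium influx through hERG after potassium depolarization seen as dye fluorescence rise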
Kir21 inh = Kir2.1 (mouse) channel inhibition; P35561; 310,000 tested, 0.85% active; HEK293-Kir2.1, FluxOR thallium flux fluorescence; hits give low values; B-score at 10 µM;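 active = fluorescence ratio B-score at or below minus 3 SD of library scores, with starting-brightness B-score within 2 SD, cut at about -4.2 in these data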;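 also: channel flux triggered by added potassium and thallium sulfate stimulus; B-score of peak minus minimum fluorescence over baseline after thallium stimulus; more negative B-score means stronger Kir2.1 block with less thallium influx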
KCNK3 block = human KCNK3 channel inhibition, primary screen | CHO-KCNK3 thallium flux, FluxOR fluorescence; hits give low values | B-score at 10 µM | O14649 | 340,000 tested, 0.84% active;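 active = B-score under library mean minus 4 SD, starting fluorescence ratio at most library mean plus 5 SD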;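 also: more negative B-score means stronger inhibition of thallium flux through KCNK3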
KCNK9 inh = blocks the human KCNK9 two-pore domain potassium channel; Q9NPC2; HEK293 KCNK9, FluxOR thallium flux fluorescence; hits give low values; B-score at 10 µM; 310,000 tested, 1.2% active; AID 488922;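 active = ratio B-score over 3 SD below the library mean, with starting fluorescence within 5 SD of its mean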;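 also: negative B-score means less thallium flux so channel inhibition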
Target sequence (Q9NPC2 whole entry, looked up, the tested form may be a part): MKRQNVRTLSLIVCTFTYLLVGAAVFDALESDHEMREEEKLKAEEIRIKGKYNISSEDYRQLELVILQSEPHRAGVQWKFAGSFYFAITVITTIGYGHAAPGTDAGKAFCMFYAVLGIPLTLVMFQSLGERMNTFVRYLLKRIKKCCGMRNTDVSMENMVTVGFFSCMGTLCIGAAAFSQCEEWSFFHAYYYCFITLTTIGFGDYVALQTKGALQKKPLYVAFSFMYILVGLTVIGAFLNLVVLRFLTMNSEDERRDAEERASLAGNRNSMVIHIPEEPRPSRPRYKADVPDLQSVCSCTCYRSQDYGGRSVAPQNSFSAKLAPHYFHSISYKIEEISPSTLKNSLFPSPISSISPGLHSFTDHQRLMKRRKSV
KCNQ1 block = human KCNQ1 channel inhibition; P51787; CHO-K1 KCNQ1, FluxOR thallium flux fluorescence; hits give high values; B-score at 10 µM; 310,000 tested, 1.3% active; AID 2642;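 active = compounds whose thallium flux B-score, printed positive for inhibition, exceeds three library SD while starting fluorescence stays within three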;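 also: channel opened by potassium depolarization with thallium stimulus after 20 min compound exposure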
* hit, by the source's call; i = inactive; / = no result shown.

SMILES	KCNQ1 act	hERG rescue	Kir21 inh	KCNK3 block	KCNK9 inh	KCNQ1 block
CC(OC(=O)/C(C#N)=C/c1ccc(N(C)C)cc1)C(=O)N(C)c1ccccc1 (configuration not stated)	i	-16	-2.2	i	i	8*
N#Cc1ccc(-c2nc3cc(Cl)ccc3c(=O)n2O)cc1	i	-3	-0.9	i	i	i
N=C(N)N1CCc2ccccc2C1	i	0	-0.7	/	i	i
CCOc1ccc(-c2cccc(NC(=O)c3cccs3)c2)nn1	i	-14	0.12	i	i	i
C[C@H]1CC[C@H]2C(=O)N3[C@H](c4ccccc4Br)[C@@H](C)CC[C@H]3C(=O)N2[C@@H]1c1ccccc1Br	i	-10	-0.12	/	-9.6*	i
O=C(CN1CCCCCC1)Nc1ccc(Oc2ccccc2)cc1	19*	18*	-2	i	i	i
COc1cc(NC(=O)Cn2cnc(S(=O)(=O)N3CCCC3)c2)cc(OC)c1OC	i	-4	0.1	i	i	i
Cc1ccc(CN2CCCC(CO)(Cc3ccccc3C)C2)s1 (configuration not stated)	i	-6	-4.4*	i	i	i
N=c1c2c(ncn1Cc1ccco1)Oc1ccc3ccccc3c1C2c1ccccc1 (configuration not stated)	i	-15	-1.3	i	i	i
O=C(CN1CCN(c2ccccc2)CC1)Nc1ccncc1	i	-1	-1.6	i	i	i
COc1ccc(-c2c(-c3ccsc3)oc3ccc(N4CCOCC4)cc23)cn1	i	-8	-1.9	i	-7.9*	i
COc1ccc(CNC(=O)CN(C)Cc2ccc(SC)cc2)cc1	i	-6	-6.8*	i	i	i
COc1ccc(C(=O)Nc2cccc(NC(=O)c3cccs3)c2)cc1OC	i	-7	-0.94	i	i	i
COc1ccc(OC)c(NC(=O)c2cccnc2Sc2cc(C)ccc2C)c1	i	-6	-1.9	i	-7.6*	i
Cn1c(=O)c2c(ncn2CC(=O)Nc2nnc(Cc3ccccc3)s2)n(C)c1=O	i	-2	-0.88	i	i	i
Cc1ccc(-c2ccc(/C=N/NC(=O)c3ccccc3O)o2)cc1	8*	-8	1.3	/	i	i
C/C(=N\NC(=O)c1nn(C)c(C)c1Br)c1ccc(NC(=O)c2ccoc2C)cc1	i	-5	-0.75	i	-7.9*	i
O=C(COc1ccc(S(=O)(=O)N2CCCCC2)cc1)N1CCCC1	i	0	0.01	i	i	i
COc1cc(C)c(S(=O)(=O)N2CCCC2)cc1C(C)C	i	-11	-4.4*	i	i	i
CCOC(=O)c1sc(NC(=O)CCN2CCN(C)CC2)c(C(=O)OCC)c1C	i	-10	-5.5*	i	i	i
COc1cc(/C=N/NC(=O)CN2CCCCC2)ccc1OCc1ccc(Br)cc1	i	-20	-6.6*	i	i	i
O=[N+]([O-])c1ccc(/C=N/Nc2nc(N3CCCCCC3)nc(N3CCCCCC3)n2)o1	i	-12	-0.94	i	-7*	6*
CCOC(=O)N1CCN(C(=O)c2ccc(N(C)S(=O)(=O)c3ccc(C)cc3)cc2)CC1	i	-10	1.6	i	i	i
Cc1cc(OCC(O)CN2CCN(c3ccccn3)CC2)cc(C)c1Cl (configuration not stated)	i	-11	-0.23	i	i	i
Cc1ccc(CN(C)c2nc(-c3cccnc3)nc3ccccc23)o1	i	-14	0.13	i	i	i
SMILES	KCNQ1 act	hERG rescue	Kir21 inh	KCNK3 block	KCNK9 inh	KCNQ1 block
O=C(Cc1nc2ccccc2[nH]1)c1cccc([N+](=O)[O-])c1	i	-16	0.47	i	i	8*
CN1CCN(C2CCN(S(=O)(=O)c3ccc(C(C)(C)C)cc3)CC2)CC1	i	-12	-0.78	i	i	i
CCCCN(C(=O)COC(=O)CSc1cc(C)c2ccccc2n1)c1c(N)n(CCC)c(=O)[nH]c1=O	i	-8	-0.32	i	i	i
N#Cc1c(N2CCN(C(=O)c3ccco3)CC2)nc(-c2ccccc2)c2c1CCCC2	i	-29	-0.92	i	i	i
COc1ccc2c(c1)c(CC(=O)Nc1cc(C)ccc1C)c(C)n2C(=O)c1ccc(Cl)cc1	i	-12	-0.04	i	i	i
Cn1c(=O)c2[nH]c(COc3ccc(C(C)(C)C)cc3)nc2n(C)c1=O	i	-9	-0.17	i	i	i
O=C(CCCCCn1c(SCc2ccncc2)nc2ccccc2c1=O)NCc1ccco1	i	-23	-4.3*	i	i	i
COc1ccc(-c2nc(CS(=O)CC(=O)NC3CCCCC3C)c(C)o2)cc1 (configuration not stated)	i	-6	0.76	i	i	i
COc1ccc(N(C)S(=O)(=O)c2cccc(C(=O)Nc3cccc(C(=O)NC4CC4)c3)c2)cc1	/	/	/	i	/	/
CCc1cc2c(=O)n(CCC(C)C)c(=S)[nH]c2s1	35*	26*	1.3	i	i	i
COc1cccc(/C=C/C(=O)OCC(=O)Nc2ccc(Cl)cn2)c1	i	5.8*	0.6	i	i	i
CCCCn1nc2cc(C(=O)NCc3ccc(OC)cc3)ccc2c1OCC	i	3	-5.1*	i	i	i
Cc1c(C(=O)NCCC2=CCCCC2)oc2ccc(S(=O)(=O)N3CCC4(CC3)OCCO4)cc12	i	-21	-1.5	-9.1*	i	i
COc1cccc(NC(=S)NC2CC(C)(C)NC(C)(C)C2)c1	i	-7	1.2	i	i	i
COC(=O)c1sccc1NC(=O)c1cc(-c2ccc(C)cc2C)nc2ccccc12	i	-18	1.5	i	i	8*
CCOC(=O)C1CCCN(C(=O)c2ccccc2NC(=O)C2=C(C)OCCS2)C1 (configuration not stated)	i	0	-0.23	i	i	i
Cc1ccc(-c2nc(NCc3ccco3)c3ccccc3n2)cc1	i	-18	0.27	i	-6.6*	i
COc1ccc(C(=O)NCC(=O)N/N=C/c2cn(C)c3ccccc23)cc1OC	i	-13	1.7	i	i	i
CCn1c(SCC(=O)N2CCCc3ccccc32)nc2ccccc2c1=O	i	-5	-3	i	i	i
CCN(CC)C(=O)CN1C(=O)C2CC=C(Cl)CC2C1=O (configuration not stated)	i	5.8*	1.2	i	i	i
CCOc1ccc(N2C(=O)CC(Sc3nc4ccc(OCC)cc4s3)C2=O)cc1 (configuration not stated)	i	-9	-0.47	i	i	i

Screens as filed in PubChem BioAssay.
